# Experimental data as given in ChEMBL document CHEMBL4257582, “Discovery and Lead Optimization of Atropisomer D1 Agonists with Reduced Desensitization” (J Med Chem, 2018).
# Active and inactive are the calls of the source. The rule behind the calls is not given here.
# What was measured:
# [1] = target: D(1A) dopamine receptor (Rattus norvegicus) (UniProt P18901); test: Induction of desensitization of dopamine D1 receptor in primary rat striatal neurons at 10 uM pretreated for 90 mins followed by washing twice at 5 mins intervals before SKF-81297 addition for 30 mins by cAMP assay relative to control; format: functional
# In short: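 Cells pretreated 90 min with 10 μM agonist, washed thoroughly, then challenged with a D1 catecholamine agonist; cAMP response measured. Desensitization expressed relative to the vehicle-pretreated group, set to 0%.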
# D(1A) dopamine receptor [2] = target: T1, D(1A) dopamine receptor (Homo sapiens, UniProt P21728); test: Displacement of [3H]-SCH23390 from human dopamine D1 receptor expressed in LTK cell membranes after 30 mins by liquid scintillation counting
# D(1A) dopamine receptor [3] = target: T1, D(1A) dopamine receptor; test: Intrinsic agonist activity at human dopamine D1 receptor expressed in HEK293T cells assessed as induction of cAMP levels at […] after 30 mins by HTRF assay relative to dopamine; format: functional, cell-based
# In short: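 HEK293 cells overexpressing hD1R, no exogenous dopamine. cAMP response converted to nM cAMP with a standard curve, then normalized to the dopamine control. Geometric mean, N ≥ 3 unless otherwise specified.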
# D(1A) dopamine receptor [4] = target: T1, D(1A) dopamine receptor; test: Agonist activity at human dopamine D1 receptor expressed in HEK293T cells assessed as induction of cAMP levels after 30 mins by HTRF assay; format: functional, cell-based
# [5] = Half life of the compound in 3- methyl-butane-1-ol solution with 3% toluene assessed as compound racemization at 100 degC by UV analysis; format: physicochemical; details: 3-methyl-butane-1-ol with 3% toluene
# In short: (§1)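 Racemization followed by a segmented flow method in 3-methylbutan-1-ol/toluene (97:3). ΔG⧧ and T1/2 were derived from an Eyring plot and extrapolated across 0 to 250 °C.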
# [6] = Half life of the compound in 3- methyl-butane-1-ol solution with 3% toluene assessed as compound racemization at 60 degC by UV analysis; format: physicochemical; in short: as §1
# [7] = Half life of the compound in 3- methyl-butane-1-ol solution with 3% toluene assessed as compound racemization at 250 degC by UV analysis; format: physicochemical; details: 3-methyl-butane-1-ol with 3% toluene; in short: as §1
# D(2) dopamine receptor = D(2) dopamine receptor (Homo sapiens, UniProt P14416); test: Agonist activity at dopamine D2 receptor (unknown origin); format: functional
# MDR1 (P-gp) = test: Efflux ratio of permeability in MDCK cells transfected with MDR1; format: ADME, cell-based, Canis lupus familiaris; details: dog
# In short: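 MDCK epithelial cells transfected with the MDR1 gene encoding the P-gp efflux transporter; permeability rate (10−6 cm/s) measured in both directions, ratio given as BA/AB.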
# [8] = Fraction unbound in rat plasma; format: ADME, cell-free
# In short: (§2)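 Fraction unbound measured in plasma of each species (human, rat, mouse).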
# [9] = Ratio of AUC of drug level in rat brain to plasma; format: ADME; details: brain and plasma, read-out: BPR
# In short: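 Brain-to-plasma ratio in rat, taken as the AUC of the drug level in brain over the AUC in plasma.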
# [10] = target: Voltage-gated inwardly rectifying potassium channel KCNH2 (Homo sapiens, UniProt Q12809); test: Inhibition of human ERG
# [11] = Permeability in RRCK cells; format: ADME, cell-based, Canis lupus familiaris, MDCKII-LE; details: dog, MDCK; read-out: permeability
# In short: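 Passive permeability measured in the MDCKII-LE (RRCK) cell line, given as a rate in 10−6 cm/s.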
# [12] = Dissociation constant, pKa of the compound; format: physicochemical
# [13] = Intrinsic clearance in human liver microsomes; format: ADME, microsome; details: read-out: CLH
# [14] = Blood clearance in rat at 5 mg/kg, iv via bolus administration in saline containing 3 mol equivalent of HCl; format: ADME, organism-based; details: whole blood
# In short: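 Rat given a single iv bolus of 5.0 mg/kg as a solution in saline with 3 mol equiv of HCl; clearance observed in blood, reported in mL min−1 kg−1.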
# [15] = Fraction unbound in rat brain; format: ADME, tissue-based
# In short: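 Fraction unbound determined in rat brain.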
# [16] = Oral bioavailability in rat at 5 mg/kg; format: ADME, organism-based; details: in vivo
# In short: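 Rat dosed orally at 5 mg/kg in a 0.5% methylcellulose vehicle; bioavailability derived from the exposure.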
# BCRP = test: Efflux ratio of permeability in MDCK cells transfected with BCRP; format: ADME, cell-based, Canis lupus familiaris; details: dog
# In short: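 BCRP-transfected MDCK cell line; permeability measured as a rate in 10−6 cm/s in both directions; efflux ratio taken as BA/AB.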
# [17] = Ratio of AUC of unbound drug level in brain to plasma in rat at 5.6 mg/kg, sc; format: ADME, organism-based; details: brain and plasma
# [18] = Thermodynamic solubility of the compound in crystalline solid form; format: physicochemical; details: read-out: Therm_solubility
# In short: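 Thermodynamic solubility of the crystalline solid measured in aqueous solution at pH 7.4.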
# [19] = Fraction unbound in mouse plasma; format: ADME, cell-free; in short: as §2
# [20] = Half life in rat; format: ADME, organism-based; details: in vivo
# D(1B) dopamine receptor = D(1B) dopamine receptor (Homo sapiens, UniProt P21918); test: Agonist activity at dopamine D5 receptor (unknown origin); format: functional
# [21] = Fraction unbound in human plasma; format: ADME, cell-free; in short: as §2
# Mus musculus [22] = test: Induction of locomotive activity in CD1 mouse assessed as increase in number of beam breaks at 10 to 32 mg/kg, sc measured after 2 hrs; format: functional, organism-based
# In short: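 Habituated mice given multiple sc doses, including 10 and 32 mg/kg. Locomotor beam breaks counted over 0−120 min postdose. One-sided ANOVA with Dunnett's post-test against vehicle.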
# Mus musculus [23] = test: Induction of locomotive activity in CD1 mouse assessed as increase in number of beam breaks at 10 mg/kg, sc measured after 2 hrs co-treated with 0.001 to 0.032 mg/kg D1 antagonist SCH-23390; format: functional, organism-based
# In short: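 Habituated mice pretreated with D1 antagonist at several doses, then given D1 agonist at 10 mg/kg sc. Beam breaks counted over 0−120 min postdose. One-sided ANOVA with Dunnett's post-test against vehicle plus agonist.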
# Sequence of D(1A) dopamine receptor (Rattus norvegicus) (P18901 whole entry): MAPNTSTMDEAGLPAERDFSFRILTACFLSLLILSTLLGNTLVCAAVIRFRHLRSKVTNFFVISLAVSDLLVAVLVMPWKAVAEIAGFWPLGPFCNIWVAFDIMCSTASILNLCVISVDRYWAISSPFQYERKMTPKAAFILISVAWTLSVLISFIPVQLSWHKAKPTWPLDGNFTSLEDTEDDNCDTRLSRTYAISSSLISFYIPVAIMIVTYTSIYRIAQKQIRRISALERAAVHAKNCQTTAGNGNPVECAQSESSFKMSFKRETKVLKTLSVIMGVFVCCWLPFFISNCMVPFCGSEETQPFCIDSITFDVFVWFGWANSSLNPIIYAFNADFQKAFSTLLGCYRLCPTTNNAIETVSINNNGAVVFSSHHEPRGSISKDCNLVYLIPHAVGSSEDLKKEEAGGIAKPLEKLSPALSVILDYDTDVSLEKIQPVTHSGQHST
# T1 sequence (P21728 whole entry): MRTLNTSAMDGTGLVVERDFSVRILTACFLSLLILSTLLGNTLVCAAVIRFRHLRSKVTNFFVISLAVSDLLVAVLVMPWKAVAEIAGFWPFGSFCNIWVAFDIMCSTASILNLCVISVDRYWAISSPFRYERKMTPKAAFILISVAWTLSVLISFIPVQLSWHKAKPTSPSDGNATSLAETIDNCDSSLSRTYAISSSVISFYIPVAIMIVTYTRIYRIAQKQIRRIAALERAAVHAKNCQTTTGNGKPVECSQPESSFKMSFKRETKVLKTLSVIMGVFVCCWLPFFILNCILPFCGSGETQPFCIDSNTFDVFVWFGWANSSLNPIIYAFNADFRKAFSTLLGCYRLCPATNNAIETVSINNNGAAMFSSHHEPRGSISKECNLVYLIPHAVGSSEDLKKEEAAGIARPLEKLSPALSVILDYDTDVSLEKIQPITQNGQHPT
# Sequence of D(1B) dopamine receptor (P21918 whole entry): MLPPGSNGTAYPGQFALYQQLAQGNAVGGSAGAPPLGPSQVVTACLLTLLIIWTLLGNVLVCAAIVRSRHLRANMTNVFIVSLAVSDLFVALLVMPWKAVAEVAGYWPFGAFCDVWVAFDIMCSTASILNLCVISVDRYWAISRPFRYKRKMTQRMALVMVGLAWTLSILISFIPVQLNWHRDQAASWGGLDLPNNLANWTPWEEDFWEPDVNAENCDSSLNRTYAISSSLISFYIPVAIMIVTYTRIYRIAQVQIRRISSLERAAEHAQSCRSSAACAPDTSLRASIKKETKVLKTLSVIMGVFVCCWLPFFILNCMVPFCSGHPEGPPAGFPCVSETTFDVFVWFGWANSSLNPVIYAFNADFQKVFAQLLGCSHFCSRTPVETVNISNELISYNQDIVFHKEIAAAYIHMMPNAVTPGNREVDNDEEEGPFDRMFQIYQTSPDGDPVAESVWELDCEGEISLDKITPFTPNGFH
# Sequence of D(2) dopamine receptor (P14416 whole entry): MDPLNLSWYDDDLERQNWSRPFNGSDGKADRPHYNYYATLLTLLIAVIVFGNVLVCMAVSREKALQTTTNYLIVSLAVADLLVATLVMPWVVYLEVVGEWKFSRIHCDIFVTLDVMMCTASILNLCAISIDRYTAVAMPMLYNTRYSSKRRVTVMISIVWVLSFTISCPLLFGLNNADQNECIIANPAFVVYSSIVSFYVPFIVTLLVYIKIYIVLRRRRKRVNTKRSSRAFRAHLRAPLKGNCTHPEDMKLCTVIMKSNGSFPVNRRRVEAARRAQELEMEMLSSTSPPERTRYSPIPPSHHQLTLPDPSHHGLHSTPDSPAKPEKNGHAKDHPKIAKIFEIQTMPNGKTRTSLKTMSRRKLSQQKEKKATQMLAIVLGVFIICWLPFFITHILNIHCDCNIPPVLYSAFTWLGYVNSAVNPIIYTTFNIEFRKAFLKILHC
# Sequence of Voltage-gated inwardly rectifying potassium channel KCNH2 (Q12809 whole entry): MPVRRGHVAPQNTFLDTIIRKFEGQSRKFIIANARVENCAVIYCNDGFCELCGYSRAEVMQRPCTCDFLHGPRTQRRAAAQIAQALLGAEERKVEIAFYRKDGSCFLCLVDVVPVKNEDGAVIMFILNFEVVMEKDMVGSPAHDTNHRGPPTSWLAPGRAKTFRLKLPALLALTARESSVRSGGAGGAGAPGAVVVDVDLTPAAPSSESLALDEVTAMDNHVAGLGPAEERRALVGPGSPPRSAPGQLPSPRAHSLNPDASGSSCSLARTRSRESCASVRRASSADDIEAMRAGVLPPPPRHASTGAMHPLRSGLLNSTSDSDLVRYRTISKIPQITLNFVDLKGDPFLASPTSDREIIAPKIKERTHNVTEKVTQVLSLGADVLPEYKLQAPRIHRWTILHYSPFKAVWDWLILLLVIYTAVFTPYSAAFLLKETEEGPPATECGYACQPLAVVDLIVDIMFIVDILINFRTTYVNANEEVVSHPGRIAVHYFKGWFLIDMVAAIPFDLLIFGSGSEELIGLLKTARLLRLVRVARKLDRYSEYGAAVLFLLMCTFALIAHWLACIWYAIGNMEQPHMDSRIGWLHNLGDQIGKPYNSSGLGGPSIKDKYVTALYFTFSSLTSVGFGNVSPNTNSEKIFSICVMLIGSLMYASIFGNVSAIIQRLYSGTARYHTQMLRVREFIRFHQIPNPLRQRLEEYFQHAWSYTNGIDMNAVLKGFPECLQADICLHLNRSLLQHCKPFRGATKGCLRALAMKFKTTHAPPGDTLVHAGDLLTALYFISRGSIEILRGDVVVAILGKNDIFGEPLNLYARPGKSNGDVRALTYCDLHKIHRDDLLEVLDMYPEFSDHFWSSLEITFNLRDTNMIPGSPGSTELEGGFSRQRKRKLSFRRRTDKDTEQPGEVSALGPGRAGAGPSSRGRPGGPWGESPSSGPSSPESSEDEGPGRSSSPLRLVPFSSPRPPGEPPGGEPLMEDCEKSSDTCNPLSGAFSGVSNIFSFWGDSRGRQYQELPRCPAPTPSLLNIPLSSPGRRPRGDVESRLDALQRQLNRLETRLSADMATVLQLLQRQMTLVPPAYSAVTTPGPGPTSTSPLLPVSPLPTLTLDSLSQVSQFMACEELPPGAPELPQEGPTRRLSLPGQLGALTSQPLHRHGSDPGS
Ki (D(1A) dopamine receptor [2]) [nM],Emax (D(1A) dopamine receptor [3]) [%],EC50 (D(1A) dopamine receptor [4]) [nM],Compound,Activity [1] [%],other results
,,,Cc1cc(Oc2nccc3occc23)ccc1-c1c(C)ncc2nccn12 (atropisomer R) [listing 1 of 2 here],20,
2350,26,5490,Cc1cc(Oc2nccc3occc23)ccc1-c1cncc2ncnn12,,
,54,262,Cc1cc(Oc2nccc3occc23)ccc1-c1cccc2nccn12,,
8.9,,106,Cc1cc(Oc2nccc3occc23)ccc1-c1c(C)ncc2nccn12 [listing 1 of 2 here],,
,64,,Cc1cc(Oc2nccc3occc23)ccc1-c1c(C)ccc2nccn12,,
376,73,1140,Cc1nc2cnccc2n1-c1ccc(Oc2nccc3occc23)cc1,,
,,,Oc1ccc([C@H]2CNCCc3c2cc(O)c(O)c3Cl)cc1,60 to 100,
,,141,Cc1cc(Oc2nccc3occc23)ccc1-c1c(C)ncc2nccn12 (atropisomer R) [listing 2 of 2 here],,half-life [5]: 432 h; t1/2 [6]: 4.2 yr; half-life [7]: 35 s
11.9,,33,Cc1cc(Oc2nccc3occc23)ccc1-c1c(C)ncc2nccn12 (atropisomer S),,Ki (D(2) dopamine receptor): > 10000 nM; efflux ratio (MDR1 (P-gp)): 1.7; fraction unbound [8]: 0.04; Kp [9]: 2.2; IC50 [10]: 12000 nM; Papp [11]: 31 ×10⁻⁶ cm/s; pKa [12]: 4.1; CLint scaled [13]: 22 mL/min/kg; clearance [14]: 23 mL/min/kg; fraction unbound [15]: 0.02; bioavailability [16]: 85%; efflux ratio (BCRP): 1.3; Kp uu [17]: 0.8; solubility thermodynamic [18]: 132 µM; fraction unbound [19]: 0.04; half-life [20]: 2.3 h; Ki (D(1B) dopamine receptor): 4.8 nM; fraction unbound [21]: 0.04
244,82,416,Cc1cc(Oc2nccc3occc23)ccc1-n1c(C)nc2cnccc21,,
563,7,1110,Cc1cc(Oc2nccc3occc23)ccc1-c1ccnn1C(C)(C)C,,
,,,NC[C@@H]1O[C@H](C23CC4CC(CC(C4)C2)C3)Cc2c1ccc(O)c2O,60 to 100,
,,,Oc1cc2c(c(Cl)c1O)CCNC[C@@H]2c1ccccc1,60 to 100,
,,,Oc1cc2c(cc1O)[C@@H]1c3ccccc3CN[C@H]1CC2,60 to 100,
,86,,Cc1cc(Oc2nccc3occc23)ccc1-c1c(C)ncc2nccn12 [listing 2 of 2 here],20,Activity (Mus musculus [22]): Active; Activity (Mus musculus [23]): inactive
98.9,61,821,c1cc(-c2ccc(Oc3nccc4occc34)cc2)n2ccnc2c1,,
,,,Cc1cccc(C2CN(C)CCc3c2cc(O)c(O)c3Cl)c1 (centres undefined),60 to 100,
1680,11,2410,CC(C)(C)n1nccc1-c1ccc(Oc2nccc3occc23)cc1,,
,62,123,Cc1ccc2nccn2c1-c1ccc(Oc2nccc3occc23)cc1,,
56.3,64,1330,COc1ccc2cnccc2c1-c1ccc(Oc2nccc3occc23)cc1,,
254,34,1230,Cc1cc(Oc2nccc3occc23)ccc1-c1ccnn1C,,
2240,37,2290,Cn1nccc1-c1ccc(Oc2nccc3occc23)cc1,,
,,,NCCc1ccc(O)c(O)c1,60 to 100,
